The source of these data is ChEMBL document CHEMBL3244246, “2-Substituted derivatives of 9-alpha-D-arabinofuranosyladenine and 9-alpha-D-arabinofuranosyl-8-azaadenine” (J Med Chem, 1977).

Calls of active or inactive are those of the source. The calls are words filed in the database; no cut-off is given here.

The subject of one data set is Human adenovirus 2. Nature of the data set: Antiviral activity against Human adenovirus 2 Adenoid-6 infected in human KB cells assessed as inhibition of virus-induced cytopathogenicity measured at 4 days post-virus infection by Microtest 2 plate based microscopic analysis. It counts as functional, organism-based. In a few lines:
(§1)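 Cells pregrown in microplates in BME (double vitamins/amino acids, 5% FBS). Medium replaced with compound-containing medium plus virus giving 32 CCID50 per well. Seven concentrations, half-log steps from cytotoxic to noncytotoxic, in triplicate. Cell, virus and cytotoxicity controls run alongside. Incubated 37 °C; cpe reduction judged microscopically at 4 days. Virus rating (VR) derived from cpe inhibition and cytotoxicity.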
Background: Damage to the host cells serves as the signal in cytopathic effect assays.

The next data set has as its system Human alphaherpesvirus 3. Nature of the data set: Antiviral activity against Varicella zoster virus Ellen infected in human WI-38 cells assessed as inhibition of virus-induced cytopathogenicity measured at 7 days post-virus infection by […] microscopic analysis. It counts as functional, organism-based. In a few lines:
(§2)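 Diploid human embryonic lung fibroblasts, 7-day-old monolayers in tubes, MEM plus 2% fetal bovine serum. Compound added in fresh medium (triplicate), then ~32 CCID50 virus per culture. Incubated 37 °C; medium replaced with fresh drug-containing medium at 48 h and again 48 h later. Cytotoxicity, virus and cell controls included. Cpe scored microscopically at day 7; virus rating (VR) calculated from cpe inhibition and drug cytotoxicity.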

In a further data set the test system is Human alphaherpesvirus 1. Nature of the data set: Antiviral activity against Herpes simplex virus 1 HF infected in human Hep2 cells assessed as inhibition of virus-induced cytopathogenicity measured at 4 days post-virus infection by Microtest 2 plate based microscopic analysis. It counts as functional, organism-based. Conditions: HEp-2. The gist of the method: as §1

A further data set has as its system Cytomegalovirus. Nature of the data set: Antiviral activity against Cytomegalovirus AD 169 infected in human WI-38 cells assessed as inhibition of virus-induced cytopathogenicity measured at 7 days post-virus infection by […] microscopic analysis. Format: functional, organism-based. In a few lines: as §2
The subject of data set [1] is Respiratory syncytial virus. Nature of the data set: Antiviral activity against Respiratory syncytial virus Long infected in human Hep2 cells assessed as inhibition of virus-induced cytopathogenicity measured at 4 days post-virus infection by Microtest 2 plate based microscopic analysis. It counts as functional, organism-based. Conditions: HEp-2. The gist of the method: as §1

Another data set relates to Human rhinovirus 1A. Nature of the data set: Antiviral activity against Human rhinovirus 1A 2060 infected in human KB cells assessed as inhibition of virus-induced cytopathogenicity measured at 4 days post-virus infection by Microtest 2 plate based microscopic analysis. Format: functional, organism-based. In a few lines:
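Rhinovirus in KB cells under BME with 5% fetal bovine serum, challenged at 32 CCID50 per well alongside compound. Seven half-log concentrations spanning cytotoxic to noncytotoxic, triplicate. Cell, virus and drug-cytotoxicity controls included. Plates sealed, held at 33 °C. Cpe reduction examined microscopically after 4 days; virus rating (VR) computed from cpe inhibition and cytotoxicity.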

Data set [2] can be described thus: Virus rating for antiviral activity against Herpes simplex virus 1 HF infected in human Hep2 cells assessed as inhibition of virus-induced cytopathic effect taking into account cytotoxicity against human Hep2 cells.

In the case of `NNc1nc(N)c2nnn([C@H]3O[C@H](CO)[C@@H](O)[C@@H]3O)c2n1`, the inhibition result (in the data set on Human adenovirus 2; in the data set with Human alphaherpesvirus 3; with Human alphaherpesvirus 1; in the data set on Cytomegalovirus; in data set [1]; with Human rhinovirus 1A) was “inactive” throughout.

With `Nc1ncnc2c1ncn2[C@H]1O[C@H](CO)[C@@H](O)[C@@H]1O`, the virus rating in data set [2] was determined as 0.6.

In the case of `COc1nc(N)c2nnn([C@H]3O[C@H](CO)[C@@H](O)[C@@H]3O)c2n1`, the inhibition entry (with Human adenovirus 2; in the data set on Human alphaherpesvirus 3; in the data set with Human alphaherpesvirus 1; in the data set on Cytomegalovirus; in data set [1]; with Human rhinovirus 1A) was “inactive” each time.

Regarding `Nc1ncnc2c1nnn2[C@H]1O[C@H](CO)[C@@H](O)[C@@H]1O`, the virus rating in data set [2] came to 1.

For the compound `COc1nc(N)c2ncn([C@H]3O[C@H](CO)[C@@H](O)[C@@H]3O)c2n1`, the inhibition result (in the data set with Human adenovirus 2; with Human alphaherpesvirus 3; in the data set with Human alphaherpesvirus 1; with Cytomegalovirus; in data set [1]; in the data set on Human rhinovirus 1A) was “inactive” in each case.

Turning to `CS(=O)(=O)c1nc(N)c2nnn([C@H]3O[C@H](CO)[C@@H](O)[C@@H]3O)c2n1`, the inhibition result (in the data set with Human adenovirus 2; with Human alphaherpesvirus 3; with Human alphaherpesvirus 1; with Cytomegalovirus; in data set [1]; in the data set with Human rhinovirus 1A) was “inactive” each time.

With `NNc1nc(N)c2ncn([C@H]3O[C@H](CO)[C@@H](O)[C@@H]3O)c2n1`, the inhibition result (with Human adenovirus 2; with Human alphaherpesvirus 3; with Human alphaherpesvirus 1; in the data set with Cytomegalovirus; in data set [1]; in the data set on Human rhinovirus 1A) was “inactive” in each case.

Take `CSc1nc(N)c2ncn([C@H]3O[C@H](CO)[C@@H](O)[C@@H]3O)c2n1`: the inhibition result (with Human adenovirus 2; in the data set with Human alphaherpesvirus 3; in the data set with Human alphaherpesvirus 1; with Cytomegalovirus; in data set [1]; with Human rhinovirus 1A) was “inactive” each time.

For `CSc1nc(N)c2nnn([C@H]3O[C@H](CO)[C@@H](O)[C@@H]3O)c2n1`, the inhibition entry (with Human adenovirus 2; with Human alphaherpesvirus 3; in the data set on Human alphaherpesvirus 1; in the data set on Cytomegalovirus; in data set [1]; in the data set with Human rhinovirus 1A) was “inactive” throughout.

As for `[N-]=[N+]=Nc1nc(N)c2nnn([C@H]3O[C@H](CO)[C@@H](O)[C@@H]3O)c2n1`, the inhibition result (in the data set with Human adenovirus 2; in the data set with Human alphaherpesvirus 3; with Human alphaherpesvirus 1; in the data set on Cytomegalovirus; in data set [1]; in the data set on Human rhinovirus 1A) was “inactive” each time.
